Results taken from ChEMBL document CHEMBL3992563, “Piperazines as nootropic agents: New derivatives of the potent cognition-enhancer DM235 carrying hydrophilic substituents” (Bioorg Med Chem, 2017).

What was measured:
[1] = system: Mus musculus; assay: Cognition enhancing effect in […] mouse assessed as reversal of scopolamine-induced amnesia by measuring difference between training session and retention session time at MED treated 20 mins prior to training session followed by scopolamine challenge immediately after training session by passive avoidance test
[2] = system: Mus musculus; assay: Cognition enhancing effect in ip dosed mouse assessed as reversal of scopolamine-induced amnesia treated 20 mins prior to training session followed by scopolamine challenge immediately after training session by passive avoidance test; assay type: functional; settings: read-out: MED
[3] = Half life in PBS at 1 uM by LC-MS/MS analysis; assay type: physicochemical
Summary of the method: (§1)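 Analyte at 1 µM final in PBS or in plasma from male Sprague-Dawley rats (plasma stored at −80 °C), incubated at 37 °C. Sampled in triplicate at 0, 30, 60 and 120 min, then internal standard added. Quantified by ESI-positive LC-MS/MS in MRM mode (C18 column, formic acid/acetonitrile gradient) against calibration from 0–1.00 µM. Enalapril checked plasma hydrolytic activity; t1/2 extrapolated from concentration-time curves.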

[4] = Half life in Sprague-Dawley rat plasma at 1 uM by LC-MS/MS analysis; assay type: ADME, cell-free
Summary of the method: as §1

[5] = system: Mus musculus; assay: (§2) Cognition enhancing effect in sc dosed CD-1 albino mouse assessed as reversal of scopolamine-induced amnesia treated 20 mins prior to training session followed by scopolamine challenge immediately after training session by passive avoidance test; assay type: functional; settings: CD-1, sc, read-out: MED
Summary of the method: (§3)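 Mouse passive-avoidance test using a modified Jarvik–Kopp protocol. Drug in saline with 10% DMSO, given s.c. 20 min before training in a 1:10 dilution series up to 10 mg/kg. Scopolamine 1.5 mg/kg i.p. given right after the punishment/training session. Saline controls got an extra saline injection. Each value is the mean of 12–14 mice; the read-out is minimal effective dose.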

[6] = system: Mus musculus; assay: Toxicity in sc dosed CD-1 albino mouse assessed as effect on motor co-ordination at cognition enhancing MED by rota rod test; assay type: organism-based; settings: in vivo
[7] = system: Mus musculus; assay: Toxicity in sc dosed CD-1 albino mouse assessed as effect on spontaneous motility at cognition enhancing MED by hole-board test; assay type: organism-based; settings: in vivo
[8] = system: Mus musculus; assay: Toxicity in sc dosed CD-1 albino mouse assessed as gross behavior abnormality at cognition enhancing MED; assay type: organism-based; settings: in vivo
[9] = system: Mus musculus; assay: Potency index, ratio of piracetam MED to compound MED for cognition enhancing effect in sc dosed CD-1 albino mouse; assay type: functional
[10] = system: Mus musculus; assay: as §2, with “amnesia by measuring difference between training session and retention session time at MED” for “amnesia”; assay type: functional
Summary of the method: as §3

[11] = Stability in Sprague-Dawley rat plasma assessed as parent compound remaining at 1 uM after 60 mins by LC-MS/MS analysis; assay type: ADME, cell-free; settings: read-out: Stability
Summary of the method: as §1

[12] = system: Plasma; assay: Drug level in Sprague-Dawley rat plasma treated with (4-Acetyl-1-(4-fluorophenylsulfonyl)piperazin-2-yl)methyl acetate at 1 uM after 60 mins by LC-MS/MS analysis; assay type: ADME, cell-free; settings: 1 h
Summary of the method: as §1

[13] = Stability in Sprague-Dawley rat plasma assessed as parent compound remaining at 1 uM after 2 hrs by LC-MS/MS analysis; assay type: ADME, cell-free; settings: read-out: Stability
Summary of the method: as §1

[14] = system: Plasma; assay: Drug metabolism in Sprague-Dawley rat plasma assessed as 1-(4-(4-Fluorophenylsulfonyl)-2-(hydroxymethyl)piperazin-1-yl)ethanone formation at 1 uM after 60 mins by LC-MS/MS analysis; assay type: ADME, cell-free; settings: 1 h
Summary of the method: as §1

[15] = system: Plasma; assay: Drug level in Sprague-Dawley rat plasma treated with (4-Benzoyl-1-propionylpiperazin-2-yl)methyl acetate at 1 uM after 60 mins by LC-MS/MS analysis; assay type: ADME, cell-free; settings: 1 h
Summary of the method: as §1

Row | half-life at 1 µM [3] | half-life at 1 µM [4] | remaining at 1 h, 1 µM [11] | Drug metabolism [12] | remaining at 2 h, 1 µM [13] | Drug metabolism [14] | Drug metabolism [15] | SMILES | Time [1] | minimal effective dose [2] | minimal effective dose [5] | Activity [6] | Activity [7] | Activity [8] | Ratio [9] | Time [10]
1 |  |  |  |  |  |  |  | CC(=O)N1CCN(S(=O)(=O)c2ccc(F)cc2)C(C)C1 (centres undefined) | 82.6 s | 0.1 mg/kg |  |  |  |  |  | 
2 |  |  |  |  |  |  |  | CC(=O)N1CCN(S(=O)(=O)c2ccc(F)cc2)CC1C (centres undefined) | 83.9 s | 1 mg/kg |  |  |  |  |  | 
3 |  |  |  |  |  |  |  | CCC(=O)N1CCN(C(=O)c2ccccc2)C(C)C1 (centres undefined) | 60.2 s | 0.1 mg/kg |  |  |  |  |  | 
4 |  |  |  |  |  |  |  | CCC(=O)N1CCN(C(=O)c2ccccc2)CC1C (centres undefined) |  | > 10 mg/kg |  |  |  |  |  | 
5 | ≥ 4 h | ≥ 4 h |  |  |  |  |  | CC(=O)N1CCN(S(=O)(=O)c2ccc(F)cc2)CC1 |  | 0.01 mg/kg |  |  |  |  |  | 
6 | ≥ 4 h | ≥ 4 h |  |  |  |  |  | COCC1CN(S(=O)(=O)c2ccc(F)cc2)CCN1C(C)=O (centres undefined) |  |  | > 10 mg/kg | Non-Toxic | Non-Toxic | Non-Toxic |  | 
7 | ≥ 4 h | ≥ 4 h |  |  |  |  |  | CCC(=O)N1CCN(C(=O)c2ccccc2)C(COC)C1 (centres undefined) |  |  | 1 mg/kg | Non-Toxic | Non-Toxic | Non-Toxic | 3 - 300 | 73.4 s
8 |  |  |  |  |  |  |  | CCC(=O)N1CCN(C(=O)c2ccccc2)[C@H](CO)C1 |  |  | 1 mg/kg |  |  |  |  | 58.8 s
9 | ≥ 4 h | 0.617 h | < 50% |  |  |  |  | CCOC(=O)C1CN(S(=O)(=O)c2ccc(F)cc2)CCN1C(C)=O (centres undefined) |  |  | 1 mg/kg | Non-Toxic | Non-Toxic | Non-Toxic | 3 - 300 | 50.1 s
10 | ≥ 4 h | ≥ 4 h |  |  |  |  |  | CCC(=O)N1CCN(C(=O)c2ccccc2)CC1COC (centres undefined) |  |  | 10 mg/kg | Non-Toxic | Non-Toxic | Non-Toxic | 3 - 300 | 79.7 s
11 | ≥ 4 h | ≥ 4 h |  | Metabolite_Detected |  |  |  | CC(=O)N1CCN(S(=O)(=O)c2ccc(F)cc2)C(CO)C1 (centres undefined) |  |  | 1 mg/kg | Non-Toxic | Non-Toxic | Non-Toxic | 3 - 300 | 66.2 s
12 | ≥ 4 h | 0.5 h |  |  | ≤ 10% | Metabolite_Detected |  | CC(=O)OCC1CN(S(=O)(=O)c2ccc(F)cc2)CCN1C(C)=O (centres undefined) |  |  | > 10 mg/kg | Non-Toxic | Non-Toxic | Non-Toxic |  | 
13 |  |  |  |  |  |  |  | CC(=O)OC[C@H]1CN(C(C)=O)CCN1S(=O)(=O)c1ccc(F)cc1 |  |  | 1 mg/kg |  |  |  |  | 70.6 s
14 | ≥ 4 h | ≥ 4 h |  |  |  |  | Metabolite_Detected | CCC(=O)N1CCN(C(=O)c2ccccc2)CC1CO (centres undefined) |  |  | 10 mg/kg | Non-Toxic | Non-Toxic | Non-Toxic | 3 - 300 | 72.7 s
15 | ≥ 4 h | ≥ 4 h |  |  |  |  |  | COCC1CN(C(C)=O)CCN1S(=O)(=O)c1ccc(F)cc1 (centres undefined) |  |  | 1 mg/kg | Non-Toxic | Non-Toxic | Non-Toxic | 3 - 300 | 76.5 s
